SMILES strings stand for the structures. Values after ≈ are worked out from the molar mass of the structure shown. Active and inactive are the calls of the source. The rule behind the calls is not given here.

Drawing on ChEMBL document CHEMBL4814057, “4-4-(Anilinomethyl)-3-[4-(trifluoromethyl)phenyl]-1H-pyrazol-1-ylbenzoic acid derivatives as potent anti-gram-positive bacterial agents” (Eur J Med Chem, 2021), this text covers MIC for nine compounds.

Assay [1] deals with Staphylococcus epidermidis. Nature of the assay: Antimicrobial activity against methicillin-resistant Staphylococcus epidermidis ATCC 700296 assessed as bacterial growth inhibitions by CLSI protocol based microdilution method. The format is functional. Background: Broth dilution looks for growth in wells or tubes with falling amounts of substance.
Assay [2] deals with Staphylococcus aureus. Nature of the assay: Antimicrobial activity against methicillin-resistant Staphylococcus aureus ATCC 33591 assessed as bacterial growth inhibitions by CLSI protocol based microdilution method. The class given is functional.
For assay [3], the system named is Enterococcus faecalis. Nature of the assay: Antimicrobial activity against vancomycin-susceptible Enterococcus faecalis ATCC 29212 assessed as bacterial growth inhibitions by CLSI protocol based microdilution method.
Assay [4] relates to Staphylococcus aureus. Nature of the assay: Antimicrobial activity against methicillin-susceptible Staphylococcus aureus ATCC 25923 assessed as bacterial growth inhibitions by CLSI protocol based microdilution method. The format is functional.
For assay [5], the system named is Enterococcus faecium. Nature of the assay: Antimicrobial activity against vancomycin-resistant Enterococcus faecium ATCC 700221 assessed as bacterial growth inhibitions by CLSI protocol based microdilution method. The format is functional.
Assay [6] has as its system Bacillus subtilis. Nature of the assay: Antimicrobial activity against Bacillus subtilis ATCC 6623 assessed as bacterial growth inhibitions by CLSI protocol based microdilution method. The class given is functional. In outline: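 Broth microdilution starting at 50 µg/ml with 2-fold serial dilutions; run in triplicate.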
The subject of assay [7] is Staphylococcus aureus. Nature of the assay: Antimicrobial activity against antibiotic-resistant Staphylococcus aureus BM-2312 assessed as bacterial growth inhibitions by CLSI protocol based microdilution method. The format is functional.
The test system of assay [8] is Staphylococcus aureus. Nature of the assay: Antimicrobial activity against methicillin-resistant Staphylococcus aureus ATCC 33592 assessed as bacterial growth inhibitions by CLSI protocol based microdilution method. The class given is functional.
Assay [9] deals with Staphylococcus aureus. Nature of the assay: Antimicrobial activity against methicillin-resistant Staphylococcus aureus ATCC 700699 assessed as bacterial growth inhibitions by CLSI protocol based microdilution method. The format is functional.

For orientation: MIC means the least concentration at which growth counts as inhibited. On to `O=C(O)c1ccc(-n2cc(CNc3ccc(Cl)c(C(F)(F)F)c3)c(-c3ccc(C(F)(F)F)cc3)n2)cc1`, for which the MIC in assay [1], in assay [2], in assay [3], in assay [4], in assay [5] and in assay [6] was 0.78 µg/mL (≈ 1.44 µM) throughout. The MIC in assay [7], in assay [8] and in assay [9] was 0.78 µg/mL (≈ 1.44 µM) throughout.

Consider `N#Cc1ccc(NCc2cn(-c3ccc(C(=O)O)cc3)nc2-c2ccc(C(F)(F)F)cc2)cc1C(F)(F)F`, for which the MIC in assay [1] stood at 3.12 µg/mL (≈ 5.88 µM); in assay [2] it was 0.78 µg/mL (≈ 1.47 µM); in [3], 12.5 µg/mL (≈ 23.6 µM); in assay [4], 1.56 µg/mL (≈ 2.94 µM); in [5], 6.25 µg/mL (≈ 11.8 µM); in [6] it was 0.78 µg/mL (≈ 1.47 µM). The figures for the MIC in [7], in assay [8] and in assay [9] were 1.56 µg/mL (≈ 2.94 µM), 0.78 µg/mL (≈ 1.47 µM) and 1.56 µg/mL (≈ 2.94 µM), respectively.

As to `O=C(O)c1ccc(-n2cc(CNc3cc(Cl)c(F)cc3F)c(-c3ccc(C(F)(F)F)cc3)n2)cc1`, the MIC in assay [1] was 3.12 µg/mL (≈ 6.14 µM); in assay [2], 1.56 µg/mL (≈ 3.07 µM); in assay [3] it was 6.25 µg/mL (≈ 12.3 µM); in [4], 1.56 µg/mL (≈ 3.07 µM); in assay [5], 1.56 µg/mL (≈ 3.07 µM); in assay [6], 0.78 µg/mL (≈ 1.54 µM). The MIC in assay [7] came to 0.78 µg/mL (≈ 1.54 µM); in assay [8], 1.56 µg/mL (≈ 3.07 µM); in assay [9], 0.78 µg/mL (≈ 1.54 µM).

With `O=C(O)c1ccc(-n2cc(CNc3ccc(Cl)c(Cl)c3F)c(-c3ccc(C(F)(F)F)cc3)n2)cc1`, the MIC in [1] was 0.78 µg/mL (≈ 1.49 µM); in assay [2] it was 0.78 µg/mL (≈ 1.49 µM); in assay [3], 1.56 µg/mL (≈ 2.98 µM); in assay [4], 0.78 µg/mL (≈ 1.49 µM); in [5], 0.78 µg/mL (≈ 1.49 µM); in assay [6] it was 0.78 µg/mL (≈ 1.49 µM). The MIC in [7], in assay [8] and in [9] was 0.78 µg/mL (≈ 1.49 µM) each time.

In the case of `O=C(O)c1ccc(-n2cc(CNc3ccc(F)cc3)c(-c3ccc(C(F)(F)F)cc3)n2)cc1`, the MIC in assay [1] is 12.5 µg/mL (≈ 27.4 µM); in assay [2], 6.25 µg/mL (≈ 13.7 µM); in assay [3] it was 25 µg/mL (≈ 54.9 µM); in [4] it was 6.25 µg/mL (≈ 13.7 µM); in assay [5], 6.25 µg/mL (≈ 13.7 µM); in assay [6], 1.56 µg/mL (≈ 3.43 µM). The minimum inhibitory concentration (MIC) in [7] came out at 3.12 µg/mL (≈ 6.85 µM); in [8], 12.5 µg/mL (≈ 27.4 µM); in assay [9], 6.25 µg/mL (≈ 13.7 µM).

As to `O=C(O)c1ccc(-n2cc(CNc3cccc(Cl)c3)c(-c3ccc(C(F)(F)F)cc3)n2)cc1`, the MIC stood at 3.12 µg/mL (≈ 6.61 µM) in assay [1]; 0.78 µg/mL (≈ 1.65 µM) in assay [2]; 12.5 µg/mL (≈ 26.5 µM) in [3]; 1.56 µg/mL (≈ 3.31 µM) in assay [4]; 0.78 µg/mL (≈ 1.65 µM) in assay [5]; 0.78 µg/mL (≈ 1.65 µM) in assay [6]. For the same compound, the figures for the MIC in assay [7], in assay [8] and in assay [9] were 1.56 µg/mL (≈ 3.31 µM), 1.56 µg/mL (≈ 3.31 µM) and 0.78 µg/mL (≈ 1.65 µM), respectively.

In the case of `O=C(O)c1ccc(-n2cc(CNc3ccc(Br)cc3)c(-c3ccc(C(F)(F)F)cc3)n2)cc1`, the MIC was found to be 3.12 µg/mL (≈ 6.04 µM) in assay [1]; 0.78 µg/mL (≈ 1.51 µM) in assay [2]; 6.25 µg/mL (≈ 12.1 µM) in assay [3]; 0.78 µg/mL (≈ 1.51 µM) in assay [4]; 0.78 µg/mL (≈ 1.51 µM) in assay [5]; 0.78 µg/mL (≈ 1.51 µM) in assay [6]. The MIC in assay [7] was found to be 0.78 µg/mL (≈ 1.51 µM); in [8], 1.56 µg/mL (≈ 3.02 µM); in assay [9] it was 0.78 µg/mL (≈ 1.51 µM).

`O=C(O)c1ccc(-n2cc(CNc3cc(Cl)c(O)c(Cl)c3)c(-c3ccc(C(F)(F)F)cc3)n2)cc1`: the MIC was 50 µg/mL (≈ 95.7 µM) in assay [1]; 50 µg/mL (≈ 95.7 µM) in assay [2]; 50 µg/mL (≈ 95.7 µM) in assay [3]; 50 µg/mL (≈ 95.7 µM) in assay [4]; 12.5 µg/mL (≈ 23.9 µM) in assay [6]; 50 µg/mL (≈ 95.7 µM) in [7]. Further, the MIC in [8] and in assay [9] was 50 µg/mL (≈ 95.7 µM) throughout. Moreover, the MIC result in assay [5] is “inactive”.

Consider `O=C(O)c1ccc(-n2cc(CNc3cc(Cl)cc(C(F)(F)F)c3)c(-c3ccc(C(F)(F)F)cc3)n2)cc1`, for which the MIC was 1.56 µg/mL (≈ 2.89 µM) in [1]; 0.78 µg/mL (≈ 1.44 µM) in [2]; 6.25 µg/mL (≈ 11.6 µM) in assay [3]; 0.78 µg/mL (≈ 1.44 µM) in assay [4]; 0.78 µg/mL (≈ 1.44 µM) in assay [5]; 0.78 µg/mL (≈ 1.44 µM) in assay [6]. Moreover, the MIC in [7], in assay [8] and in assay [9] was 0.78 µg/mL (≈ 1.44 µM) in each case.
